From ChEMBL document CHEMBL1157043, “An eco-friendly synthesis and antimicrobial activities of dihydro-2H-benzo- and naphtho-1,3-oxazine derivatives” (Eur J Med Chem, 2010)
Values after ≈ are worked out from the molar mass of the structure shown.

Experiments:
[1] = system: Pseudomonas aeruginosa; assay: Antimicrobial activity against Pseudomonas aeruginosa after 24 hrs; assay type: functional
Summary of the method: (§1)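 NCCLS microdilution in Mueller Hinton broth. Strains were grown 24 h on nutrient agar at 37 °C, suspended at about 1.0–2.0 × 10^7 cells/mL (McFarland-matched) in saline with 0.05% Tween 20, then diluted 100 µL into 10 mL medium. Compounds were taken from a 1 mg/mL DMSO stock as twofold dilutions, top final 50 µg/mL. Incubation was 35 °C in a moist, dark chamber, and MIC was read spectrophotometrically at 24 h.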

[2] = system: Klebsiella pneumoniae; assay: Antimicrobial activity against Klebsiella pneumoniae after 24 hrs; assay type: functional; summary of the method: as §1
[3] = system: Trichophyton mentagrophytes; assay: Antimicrobial activity against Trichophyton mentagrophytes after 72 to 96 hrs
[4] = system: Candida albicans; assay: Antimicrobial activity against Candida albicans after 24 hrs; assay type: functional
Summary of the method: (§2)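 Broth microdilution per NCCLS guidelines in MOPS-buffered RPMI 1640. Starting inoculum was 1-5 × 10^3 cfu/mL, and plates were incubated at 35 °C. MIC was read spectrophotometrically at 492 nm after 24–48 h for yeasts and 72–96 h for mycelial fungi.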

[5] = system: Candida parapsilosis; assay: Antimicrobial activity against Candida parapsilosis ATCC 22019 after 24 hrs; assay type: functional; conditions: Lodderomyces parapsilosis, ATCC 22019, 24 h; summary of the method: as §2
[6] = system: L929; assay: Cytotoxicity against mouse L929 cells assessed as change in morphology at 6.25 ug/ml after 24 hrs […]; assay type: cell-based; conditions: l929, 24 h
Summary of the method: (§3)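 L929 fibroblasts (serum-free RPMI, 37 °C, 5% CO2) were exposed to compound for 24 h, then fixed and stained with Giemsa for 30 min at 37 °C. Excess stain was washed off with PBS, plates were air-dried, and cell morphology was examined under a phase contrast microscope against untreated controls.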

[7] = system: Aspergillus fumigatus; assay: Antimicrobial activity against Aspergillus fumigatus after 72 to 96 hrs
[8] = Cytotoxicity against mouse L929 cells assessed as viability at 12.5 to 25 ug/ml after 24 hrs by MTT assay; assay type: cell-based; conditions: read-out: Activity
Summary of the method: (§4)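 L929 mouse fibroblasts were grown in RPMI 1640 with 10% FBS at 37 °C under 5% CO2 and seeded at 1.0 × 10^5 cells/mL. At 80% confluence the medium was switched to serum-free RPMI, and cells were exposed 24 h to 0.09–25 µg/mL in twofold steps. After PBS washes, cells got 0.5 mg/mL MTT for 4 h at 37 °C, then DMSO for 30 min at room temperature. Viability was calculated as (A570−A630) relative to untreated cells.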

[9] = system: Escherichia coli; assay: Antimicrobial activity against Escherichia coli after 24 hrs; assay type: functional; summary of the method: as §1
[10] = system: Staphylococcus aureus; assay: Antimicrobial activity against Staphylococcus aureus after 24 hrs; assay type: functional; summary of the method: as §1
[11] = system: Cryptococcus neoformans; assay: Antimicrobial activity against Cryptococcus neoformans after 24 hrs; assay type: functional; summary of the method: as §2
[12] = system: L929; assay: Cytotoxicity against mouse L929 cells assessed as change in cellular morphology at 12.5 to 25 ug/ml after 24 hrs […]; assay type: cell-based; conditions: l929, 24 h; summary of the method: as §3
[13] = system: Sporothrix schenckii; assay: Antimicrobial activity against Sporothrix schenckii after 24 hrs; assay type: functional; summary of the method: as §2
[14] = system: L929; assay: Cytotoxicity against mouse L929 cells at 6.25 ug/ml after 24 hrs by MTT assay; assay type: cell-based; conditions: l929, 24 h; summary of the method: as §4
[15] = system: Aspergillus fumigatus; assay: Antimicrobial activity against Aspergillus fumigatus after 24 hrs; assay type: functional
[16] = system: Trichophyton mentagrophytes; assay: Antimicrobial activity against Trichophyton mentagrophytes after 24 hrs; assay type: functional

MIC [1] [µg/mL]	MIC [2] [µg/mL]	MIC [3] [µg/mL]	MIC [4] [µg/mL]	MIC [5] [µg/mL]	MIC [7] [µg/mL]	MIC [9] [µg/mL]	MIC [10] [µg/mL]	MIC [11] [µg/mL]	MIC [13] [µg/mL]	MIC [15] [µg/mL]	MIC [16] [µg/mL]	SMILES	Activity [6]	viability at 24 h [8] [%]	Activity [12]	Activity [14]
> 50	> 50	3.12 (≈ 11.1 µM)	12.5 (≈ 44.6 µM)	25 (≈ 89.2 µM)	25 (≈ 89.2 µM)	> 50	6.25 (≈ 22.3 µM)	12.5 (≈ 44.6 µM)	6.25 (≈ 22.3 µM)			Clc1ccc2c(c1)CN(c1ccccc1Cl)CO2	Non-toxic	> 90	Toxic	Non-toxic
50 (≈ 206 µM)	50 (≈ 206 µM)		> 50	> 50		50 (≈ 206 µM)	50 (≈ 206 µM)	50 (≈ 206 µM)	25 (≈ 103 µM)	> 50	25 (≈ 103 µM)	Cc1ccc2c(c1)CN(c1ccc(F)cc1)CO2				
> 50	> 50	3.12 (≈ 8.54 µM)	12.5 (≈ 34.2 µM)	25 (≈ 68.4 µM)	50 (≈ 137 µM)	> 50	12.5 (≈ 34.2 µM)	12.5 (≈ 34.2 µM)	6.25 (≈ 17.1 µM)			Clc1ccc2c(c1)CN(CCN1COc3ccc(Cl)cc3C1)CO2	Non-toxic	> 90	Toxic	Non-toxic
50 (≈ 193 µM)	25 (≈ 96.3 µM)		50 (≈ 193 µM)	50 (≈ 193 µM)		> 50	25 (≈ 96.3 µM)	25 (≈ 96.3 µM)	12.5 (≈ 48.1 µM)	25 (≈ 96.3 µM)	12.5 (≈ 48.1 µM)	Cc1ccc2c(c1)CN(c1ccc(Cl)cc1)CO2				
